The results in this text go back to ChEMBL document CHEMBL1128597, “Picornavirus inhibitors: trifluoromethyl substitution provides a global protective effect against hepatic metabolism” (J Med Chem, 1995).

A short description of data set [1]: t1/2 in monkey liver microsomes. The note with it: simiiformes. The class given is ADME, Microsome.
Data set [2] can be described thus: Tested for pharmacokinetic parameter in fasted Beagle dogs (Clearance value of the compound) iv administration. The note with it: dog, in vivo. The data set is classed as ADME, organism-based, Canis lupus familiaris. The essentials: (§1)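 Single intravenous bolus of 10 mg/kg given to fasted beagle dogs. Plasma was extracted with hexane and assayed by GC with electron-capture detection or by reverse-phase HPLC, depending on the analyte. Concentrations below the minimum quantifiable level were ignored when computing means. Half-life and CL were derived from plasma profiles by model-independent methods, and AUC by the trapezoidal rule.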

A short description of data set [3]: Tested for pharmacokinetic parameter in fasted Beagle dogs (Half-life) iv administration. The note with it: dog, in vivo. The data set is classed as ADME, organism-based, Canis lupus familiaris. The essentials: as §1
Data set [4] can be described thus: Tested for pharmacokinetic parameter in fasted Beagle dogs (Area Under Curve value) iv administration. The data set is classed as ADME, organism-based, Canis lupus familiaris. The note with it: dog, in vivo. The essentials: as §1

`Cc1cc(CCCOc2c(C)cc(-c3noc(C(F)F)n3)cc2C)on1`: the half-life in data set [1] is 1.42 h. As to `COCc1cc(CCCOc2c(C)cc(-c3noc(C(F)(F)F)n3)cc2C)on1`, the half-life in data set [1] came out at 1.58 h.

As to `Cc1cc(CCCOc2c(C)cc(-c3noc(C(Cl)(Cl)Cl)n3)cc2C)on1`, the half-life in data set [1] is 0.183 h.

Molecule `Cc1cc(CCCOc2c(C)cc(-c3noc(CF)n3)cc2C)on1` returned a half-life in data set [1] of 0.233 h. In turn, `Cc1ccc(CCCOc2c(C)cc(-c3noc(C(F)(F)F)n3)cc2C)cn1` showed a half-life in data set [1] of 1.97 h.

In data set [1], `Cc1cc(CCCOc2c(C)cc(-c3noc(C(N)=O)n3)cc2C)on1` returned a half-life of 2.3 h. On the same count and under the same terms, in the case of `Cc1ccc(CCCOc2c(C)cc(-c3noc(C)n3)cc2C)cn1` it was 1.37 h; in that of `Cc1nc(-c2cc(C)c(OCCCc3cccc(F)n3)c(C)c2)no1`, 0.283 h; in that of `Cc1cc(CCCOc2c(C)cc(-c3noc(C(C)(F)F)n3)cc2C)on1`, 1.1 h. In the case of `Cc1cc(CCCOc2c(C)cc(-c3noc(C#N)n3)cc2C)on1`, the half-life in data set [1] amounted to 0.283 h.

As to `CCOc1nc(-c2cc(C)c(OCCCc3cc(C)no3)c(C)c2)no1`, the half-life in data set [1] is over 2.5 h. Turning to `CC(=O)c1ccc(CCCOc2c(C)cc(-c3noc(C(F)(F)F)n3)cc2C)o1`, the half-life in data set [1] came to 1.05 h. On the same count and under the same terms, the same measure for `Cc1cc(CCCOc2c(C)cc(-c3noc(CC(F)(F)F)n3)cc2C)on1`: 0.533 h; for `Cc1cc(CCCOc2c(C)cc(-c3noc(C4CC4)n3)cc2C)on1`: 2.23 h; for `CCc1cc(CCCOc2c(C)cc(-c3noc(C(F)(F)F)n3)cc2C)on1`: over 2.5 h.

Take `CCc1cc(CCCOc2c(C)cc(-c3noc(C)n3)cc2C)on1`: in data set [1], the half-life was 0.183 h.

For the molecule `COc1nc(-c2cc(C)c(OCCCc3cc(C)no3)c(C)c2)no1`, in data set [1], the half-life worked out at 0.55 h. Same read-out and setting: in the case of `Cc1cc(-c2noc(C3CC3)n2)cc(C)c1OCCCc1cc(C2CC2)no1` it was over 2.5 h.

In data set [1], `COCc1cc(CCCOc2c(C)cc(-c3noc(C)n3)cc2C)on1` returned a half-life of 0.5 h. Molecule `Cc1cc(-c2noc(C3CC3)n2)cc(C)c1OCCCc1cc(CO)no1` had a half-life in data set [1] of over 2.5 h. Same read-out and setting: in the case of `Cc1cc(-c2noc(C(F)(F)F)n2)cc(C)c1OCCCc1cc(C[S+](C)[O-])no1` (centres undefined) it was over 2.5 h; in that of `Cc1cc(CCCOc2c(C)cc(-c3noc(C)n3)cc2C)on1`, 0.45 h; in that of `CCc1cc(CCCOc2c(C)cc(-c3noc(C4CC4)n3)cc2C)on1`, 0.9 h. On the same count and under the same terms, the same measure for `Cc1cc(-c2noc(C3CC3)n2)cc(C)c1OCCCc1cc(OCCO)no1`: over 2.5 h; for `Cc1cc(-c2noc(C(F)(F)F)n2)cc(C)c1OCCCc1cc(CS(C)(=O)=O)no1`: over 2.5 h.

Take `CCOc1cc(CCCOc2c(C)cc(-c3noc(C4CC4)n3)cc2C)on1`: in data set [1], the half-life was over 2.5 h. The same measure, in the same setting: in the case of `Cc1cc(-c2noc(C(F)(F)F)n2)cc(C)c1OCCCc1cc(CO)no1` it was over 2.5 h; in that of `CCOCc1cc(CCCOc2c(C)cc(-c3noc(C(F)(F)F)n3)cc2C)on1`, over 2.5 h; in that of `COCc1cc(CCCOc2c(C)cc(-c3noc(C4CC4)n3)cc2C)on1`, over 2.5 h.

For `CC(=O)c1ccc(CCCOc2c(C)cc(-c3noc(C)n3)cc2C)o1`, the half-life in data set [1] stood at 0.617 h. On the same count and under the same terms, the same measure for `Cc1nc(-c2cc(C)c(OCCCc3cc(C(F)(F)F)no3)c(C)c2)no1`: 0.55 h; for `Cc1cc(-c2noc(C(F)(F)F)n2)cc(C)c1OCCCc1cccc(F)n1`: over 2.5 h. Regarding `Cc1cc(CCCOc2c(C)cc(-c3noc(C(F)(F)F)n3)cc2C)on1` [PLECONARIL], the half-life was over 2.5 h in data set [1] and 27 h in data set [3]. Further, the clearance in data set [2] is 12.8 mL/min/kg. The same molecule registered an AUC in data set [4] of 11800 ng·h/mL. In data set [2], `Cc1cc(CCCCCOc2c(Cl)cc(C3=NCCO3)cc2Cl)on1` [WIN-54954] showed a clearance of 31.8 mL/min/kg. The half-life in data set [3] was 7 h. In data set [4], the AUC was 4910 ng·h/mL.
